Legend:
[1] = melting temperature; fluorescence melt of hairpins on a sequencing array, two-state fit, raised by 9.35 °C to match UV melts; conditions: sodium 0.088 M
Summary of the method: (§1)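 Hairpins were imaged by Cy3 fluorescence on a sequenced MiSeq flow cell with annealed Cy3 and quencher oligos, in 50 mM Na-HEPES pH 8.0, 25 mM NaCl, in 2.5 °C steps up to 60 °C. Bootstrapped two-state fits of normalised signals gave melting temperature and folding enthalpy. Four replicates were combined by inverse variance, and fitted temperatures were raised by 9.35 °C to match UV melts.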

[2] = folding enthalpy; higher = less favourable; fluorescence melt of hairpins on a sequencing array, two-state fit; conditions: sodium 0.088 M
Summary of the method: as §1

| Sequence | Tm [1] | folding enthalpy [2] |
| --- | --- | --- |
| CGTCCGCGGAAACGCACG (((..(((....)))))) | 33.5 °C | -12 kcal/mol |
| CGTCCGGAAACGGCAACG ((((((....)))..))) | 38.5 °C | -14.8 kcal/mol |
| CGTCCGGAAACGGGAACG ((((((....)))..))) | 38.9 °C | -22.5 kcal/mol |
| CGTCGCGGAAACGCAACG (((.(((....))).))) | 50.5 °C | -28.8 kcal/mol |
| CGTCGCGGAAACGCACG (((.(((....)))))) | 50.5 °C | -19.4 kcal/mol |
| CGTCGGAAACGACG (((((....))))) | 69.2 °C | -27.6 kcal/mol |
| CGTCGTCGGAAACGAACG (((..(((....)))))) | 48.8 °C | -24.9 kcal/mol |
| CGTCTACGGAAACGTACG (((..(((....)))))) | 31.5 °C | -11.6 kcal/mol |
| CGTGACCGGAAACGGACG (((..(((....)))))) | 36.2 °C | -15.7 kcal/mol |
| CGTGACGGAAACGTTACG (((.(((....))).))) | 52.2 °C | -29.3 kcal/mol |
| CGTGCGGAAACGCAAACG ((((((....)))..))) | 45.3 °C | -19.9 kcal/mol |
| CGTGCGGAAACGCAACG ((((((....))).))) | 53.9 °C | -27.5 kcal/mol |
| CGTGCGGAAACGCGACG ((((((....))).))) | 55.1 °C | -23.5 kcal/mol |
| CGTGCGGAAACGCTACG ((((((....))).))) | 50.6 °C | -27.6 kcal/mol |
| CGTGGCGGAAACGCGACG (((.(((....))).))) | 57.7 °C | -35.6 kcal/mol |
| CGTGGCGGAAACGCTACG (((.(((....))).))) | 59.6 °C | -33.8 kcal/mol |
| CGTGGGCGGAAACGCACG (((..(((....)))))) | 53.1 °C | -13.4 kcal/mol |
| CGTTAACGGAAACGTACG (((..(((....)))))) | 37 °C | -17.6 kcal/mol |
| CGTTACGGAAACGTGACG (((.(((....))).))) | 51.5 °C | -52.2 kcal/mol |
| CGTTCCGGAAACGGACG (((.(((....)))))) | 49.9 °C | -30.8 kcal/mol |
| CGTTCGCGGAAACGCACG (((..(((....)))))) | 40.4 °C | -13.6 kcal/mol |
| CGTTCGGAAACGAGCACG ((((((....)))..))) | 30.7 °C | -13.2 kcal/mol |
| CGTTCGGAAACGATCACG ((((((....)))..))) | 30.9 °C | -13.9 kcal/mol |

| Sequence | Tm [1] | folding enthalpy [2] |
| --- | --- | --- |
| CGTTCTCGGAAACGAACG (((..(((....)))))) | 35.8 °C | -19.2 kcal/mol |
| CGTTGCGGAAACGCTACG (((.(((....))).))) | 56 °C | -33.4 kcal/mol |
| CGTTTTCGGAAACGAACG (((..(((....)))))) | 37 °C | -12.1 kcal/mol |
| CTACAGAAATGTAG (((((....))))) | 36.5 °C | -13.3 kcal/mol |
| CTACGGAAACGTAG (((((....))))) | 49.4 °C | -24.9 kcal/mol |
| CTATCGAAAGATAG (((((....))))) | 47.1 °C | -21.7 kcal/mol |
| CTGTGGAAACACAG (((((....))))) | 52.1 °C | -19.7 kcal/mol |
| CTGTTGAAAAACAG (((((....))))) | 42.3 °C | -23.7 kcal/mol |
| CTTTCGAAAGAAAG (((((....))))) | 47.3 °C | -19.3 kcal/mol |
| CTTTGGAAACAAAG (((((....))))) | 37.1 °C | -22.4 kcal/mol |
| CTTTTGAAAAAAAG (((((....))))) | 30.1 °C | -7.85 kcal/mol |
| GAAAAAGCGAAAGCTTTC (((..(((....)))))) | 33.2 °C | -12.1 kcal/mol |
| GAAAACCCGAAAGGGTTC (((..(((....)))))) | 39.8 °C | -8.48 kcal/mol |
| GAAAACGAAAGTTTCTTC ((((((....)))..))) | 46.6 °C | -35 kcal/mol |
| GAAAACGAAAGTTTTTTC ((((((....)))..))) | 38.9 °C | -20.7 kcal/mol |
| GAAAACGGAAACGTTTCC (.(((((....))))).) | 34.1 °C | -15.1 kcal/mol |
| GAAAACGGAAACGTTTTC (((((((....))))))) | 57.9 °C | -39.4 kcal/mol |
| GAAAATGCGAAAGCATTC (((..(((....)))))) | 32.7 °C | -10 kcal/mol |
| GAAAATGGAAACGTTTTC (((((.(....).))))) | 37.8 °C | -32.3 kcal/mol |
| GAAACACGAAAGTGCTTC (((.(((....))).))) | 43.8 °C | -22.5 kcal/mol |
| GAAACACGAAAGTGGTTC (((.(((....))).))) | 55 °C | -44.3 kcal/mol |
| GAAACAGCGAAAGCTTTC (((..(((....)))))) | 29.1 °C | -15.3 kcal/mol |
| GAAACAGGAAACCGTTTC (((((.(....).))))) | 35.8 °C | -24.3 kcal/mol |

From the array DNA melting data of Ke et al. (doi:10.1101/2024.01.08.574731)
